Entries after “also recorded” stand apart in the source; their conditions may differ. Blank lines part the entries; values can stand above or below the substance they belong to. Ends that are not written are not given here.
What was measured:
cells = conditions: ref [48]; cited from earlier work
[1] = Circular dichroism spectroscopy; assay type: physicochemical; conditions: 37 °C; for helicity, with TFE: 20% trifluoroethanol
Method in brief: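 Peptides at 0.2 mg/mL (final) in 10 mM phosphate buffer, with or without 20% trifluoroethanol, held at 37 °C. Far-UV spectra recorded from 190 to 240 nm on a spectropolarimeter. Ellipticity in mdeg converted to mean residue ellipticity (deg cm² dmol⁻¹).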

isolated human LDL = test: Isothermal titration calorimetry, binding to LDL; conditions: for binding to LDL by ITC: isolated human LDL injected into peptide, PBS pH 7.4
Method in brief: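 Human LDL and HDL isolated by ultracentrifugation. Lipoprotein titrated into a cell holding peptide or buffer alone: one initial injection, then 35 injections spaced 180 s apart. Heat monitored throughout and thermograms integrated to isotherms.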

isolated human HDL = test: Isothermal titration calorimetry, binding to HDL; conditions: isolated human HDL injected into peptide, PBS pH 7.4
Method in brief: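 Human HDL isolated by ultracentrifugation. Lipoprotein titrated into cell holding peptide or buffer alone: one small initial injection, then 35 injections, 180 s apart, with heat monitored continuously. Thermograms integrated to binding isotherms.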

[2] = DMP cross-linking, SDS-PAGE; assay type: physicochemical; conditions: PBS, DMP:peptide 30:1, 2 h room temperature
Method in brief: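 Homo-bifunctional amine-reactive crosslinker dimethylpimelimidate reacted with peptide at 30:1 molar ratio (crosslinker:peptide) in PBS for 2 h at room temperature. Quenched with 1 M Tris. Products resolved by SDS-PAGE under reducing conditions and stained with Coomassie blue to visualise oligomeric species.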

[3] = tested on: apoB containing lipoproteins in human plasma; assay type: binding; conditions: FPLC separation, VLDL plus LDL
Method in brief: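 FITC-labelled peptide incubated with human plasma for 1 h at 37 °C. Separated on two Superose 6 columns in series in Tris buffer (10 mM Tris, 150 mM NaCl, 0.5 mM EDTA, 0.01% azide) at 0.5 mL/min, collecting 0.5 mL fractions. Enzymatic phospholipid assay located VLDL, LDL and HDL. Fluorescence read at ex 485 / em 535 nm. Each peak expressed as percent of total fluorescence.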

[4] = tested on: lipoproteins in human plasma; test: Exchangeability of LDL-bound peptide among lipoproteins; conditions: FITC labeled B38 on isolated LDL, then human plasma 1 h at 37 °C, FPLC
Method in brief: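 FITC-labelled peptide co-incubated with isolated human LDL for 1 h at 37 °C. LDL repurified by FPLC to remove unbound peptide, and LDL fractions pooled and concentrated. Peptide-loaded LDL then incubated with PBS or human plasma for 1 h at 37 °C. Transfer of fluorescent peptide to other lipoprotein classes measured.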

human ABCA1 = human ABCA1 (Homo sapiens, UniProt O95477); test: Cholesterol efflux, ABCA1 transfected BHK cells; assay type: cell-based; conditions: ABCA1 expressing BHK cells, 18 h
Chain of human ABCA1 (O95477 whole entry): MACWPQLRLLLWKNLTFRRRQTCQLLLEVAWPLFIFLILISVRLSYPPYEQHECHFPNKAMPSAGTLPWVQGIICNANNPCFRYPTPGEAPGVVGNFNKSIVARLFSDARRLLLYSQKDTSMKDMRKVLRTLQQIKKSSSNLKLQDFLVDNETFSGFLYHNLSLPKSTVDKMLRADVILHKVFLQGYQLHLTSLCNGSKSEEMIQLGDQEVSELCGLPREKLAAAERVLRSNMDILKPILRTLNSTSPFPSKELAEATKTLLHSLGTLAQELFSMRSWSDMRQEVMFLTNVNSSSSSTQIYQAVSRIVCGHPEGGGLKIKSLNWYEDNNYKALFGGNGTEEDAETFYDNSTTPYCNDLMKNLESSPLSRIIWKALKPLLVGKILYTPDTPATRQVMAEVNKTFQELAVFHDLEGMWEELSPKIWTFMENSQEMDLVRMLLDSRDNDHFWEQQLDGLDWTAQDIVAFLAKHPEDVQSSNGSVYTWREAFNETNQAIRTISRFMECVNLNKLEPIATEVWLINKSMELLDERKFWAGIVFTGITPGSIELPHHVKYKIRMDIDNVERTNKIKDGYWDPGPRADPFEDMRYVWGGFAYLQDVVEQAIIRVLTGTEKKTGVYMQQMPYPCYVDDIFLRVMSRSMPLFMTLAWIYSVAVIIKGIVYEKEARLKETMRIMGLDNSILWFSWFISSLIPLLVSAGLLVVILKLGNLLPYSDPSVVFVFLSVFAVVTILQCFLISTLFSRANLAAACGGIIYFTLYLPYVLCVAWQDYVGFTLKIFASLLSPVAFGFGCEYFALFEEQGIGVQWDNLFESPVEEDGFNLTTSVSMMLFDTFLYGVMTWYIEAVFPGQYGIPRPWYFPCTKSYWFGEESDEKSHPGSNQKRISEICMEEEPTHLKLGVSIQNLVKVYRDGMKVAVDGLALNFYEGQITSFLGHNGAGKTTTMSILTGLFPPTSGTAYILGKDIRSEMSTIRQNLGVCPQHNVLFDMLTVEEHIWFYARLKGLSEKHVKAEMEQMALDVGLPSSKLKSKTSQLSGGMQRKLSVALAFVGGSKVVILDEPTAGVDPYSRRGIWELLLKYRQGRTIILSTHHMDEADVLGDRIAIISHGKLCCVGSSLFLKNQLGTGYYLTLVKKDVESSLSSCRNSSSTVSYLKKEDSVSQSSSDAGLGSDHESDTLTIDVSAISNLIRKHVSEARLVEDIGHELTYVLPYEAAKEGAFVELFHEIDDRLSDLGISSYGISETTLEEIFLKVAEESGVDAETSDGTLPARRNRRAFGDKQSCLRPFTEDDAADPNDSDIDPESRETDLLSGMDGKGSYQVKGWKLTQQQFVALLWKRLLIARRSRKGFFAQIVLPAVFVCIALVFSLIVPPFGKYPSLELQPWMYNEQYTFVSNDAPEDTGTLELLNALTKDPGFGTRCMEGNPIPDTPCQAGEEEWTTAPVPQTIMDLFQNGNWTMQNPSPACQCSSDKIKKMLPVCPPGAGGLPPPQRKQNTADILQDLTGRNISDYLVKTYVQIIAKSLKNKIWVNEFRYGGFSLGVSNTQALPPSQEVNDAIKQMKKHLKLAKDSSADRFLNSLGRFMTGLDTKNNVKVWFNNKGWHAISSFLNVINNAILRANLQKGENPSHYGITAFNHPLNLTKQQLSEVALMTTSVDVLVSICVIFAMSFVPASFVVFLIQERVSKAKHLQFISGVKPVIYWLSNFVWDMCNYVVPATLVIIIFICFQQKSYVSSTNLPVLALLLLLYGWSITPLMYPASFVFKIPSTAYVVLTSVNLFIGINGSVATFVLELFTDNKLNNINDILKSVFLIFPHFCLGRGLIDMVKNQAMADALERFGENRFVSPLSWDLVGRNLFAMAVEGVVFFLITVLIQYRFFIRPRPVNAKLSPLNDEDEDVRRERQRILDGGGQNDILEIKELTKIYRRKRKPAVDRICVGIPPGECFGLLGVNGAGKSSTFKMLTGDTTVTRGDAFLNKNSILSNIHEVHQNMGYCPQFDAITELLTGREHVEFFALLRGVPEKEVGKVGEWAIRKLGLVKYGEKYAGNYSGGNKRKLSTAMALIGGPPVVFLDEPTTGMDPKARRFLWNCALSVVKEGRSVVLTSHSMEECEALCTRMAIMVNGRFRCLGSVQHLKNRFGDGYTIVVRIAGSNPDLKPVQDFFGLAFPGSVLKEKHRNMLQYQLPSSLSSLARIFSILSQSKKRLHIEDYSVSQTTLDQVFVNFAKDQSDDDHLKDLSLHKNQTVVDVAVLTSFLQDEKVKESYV
Method in brief: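 BHK cells stably expressing human ABCA1 labelled 18 h with [3H]cholesterol in DMEM plus 10% fetal calf serum. Cells were washed, then switched to serum-free DMEM with 0.1 mg/ml fatty acid-free BSA. Peptide over a concentration range, or PBS, added for 18 h. Media filtered, cells lysed in 0.1% SDS/0.1 N NaOH, both counted by liquid scintillation. Efflux = media counts/(media + cell counts) × 100.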

DMPC vesicle clearance = assay type: physicochemical; conditions: peptide 100 ng/ml, DMPC 1 mg/ml, PBS, 24 °C, 60 min, absorbance 432 nm
Method in brief: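 Multilamellar DMPC vesicles (1 mg/ml) made by resuspending dried lipid in PBS and vortexing for 5 min. Peptide added to 100 ng/ml final. Absorbance at 432 nm read every 5 s for 60 min at 24 °C with fast shaking to prevent settling. Turbidity compared with a PBS-only control.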

human red blood cells = test: Red blood cell lysis assay; assay type: cell-based; conditions: human RBCs, 0 – 100 µM, 2 h room temperature, 1% Triton X-100 = 100% lysis
Method in brief: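 Human erythrocytes washed 5 times in PBS with 5% glucose, pH 7.4. Incubated with peptide at 0–100 µM for 2 h at room temperature, then pelleted at 1000×g for 5 min. Supernatant absorbance read at 450 nm. 1% Triton X-100 served as the 100% lysis reference.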

BHK cells = test: Visual cytotoxicity during cholesterol efflux experiments; assay type: cell-based; conditions: during the cholesterol efflux experiments
[5] = 0.2 mg/mL peptide, 10 mM phosphate buffer

helicity, with TFE [1, 5]: 59%
helicity, aqueous solution ([1]; 0.2 mg/mL peptide, 10 mM phosphate buffer, no TFE): 40.1%
helicity, with POPC vesicles ([1]; POPC vesicles added (also printed POPS)): 42.4%
secondary structure by CD, with POPC vesicles ([1]; POPC vesicles added): slight increase in helicity
total binding energy for LDL relative to HDL (isolated human LDL; ITC, isolated human LDL vs. HDL): 2.7 times
shape of ITC thermal energy curve (isolated human LDL; binding to lipoprotein particles): U-shaped curve
binding energy in buffer control (isolated human LDL; peptide in buffer control (no LDL)): lack of significant binding energy
percent of peptide bound to apoB containing lipoproteins [3]: 17%
concentration above which a small amount of red cell lysis occurs (human red blood cells): above 30 uM
Substance: EKLKAKLKEGGQELQRYLSLVGQVYSTLVTYISDWWTLGGEKLKAKLKE [B38]
secondary structure by CD, aqueous solution ([1]; 10 mM phosphate buffer, no TFE): α-helical secondary structure; also recorded: formed an α-helix in aqueous buffer
lipoprotein binding of synthesized HCD peptides (isolated human LDL; ITC, lipoprotein class not specified): showed significant lipoprotein binding capacity
binding to LDL by ITC (isolated human LDL): high affinity binding to both isolated HDL and LDL; also recorded: only peptide with significant binding affinity for LDL
binding to HDL by ITC (isolated human HDL): high affinity binding to both isolated HDL and LDL; also recorded: found to bind to high density lipoprotein (HDL) but with lower affinity than LDL
oligomeric forms in aqueous solution [2]: presence of B38 oligomers in aqueous solution
exchangeability between lipoproteins [4]: could exchange between lipoproteins; also recorded: exchangeable between lipoproteins
cholesterol efflux, ABCA1 cells (human ABCA1): capable of ABCA1-dependent cholesterol efflux from cells; also recorded: promotes ABCA1 specific cholesterol efflux
solubilization / clearance of DMPC vesicles (DMPC vesicle clearance): rapidly cleared the solution; also recorded: does not clear DMPC vesicles as rapidly
visual evidence of cytotoxicity (BHK cells): no visual evidence of cytotoxicity was observed

helicity, with TFE [1, 5]: 60%
secondary structure by CD, aqueous solution ([1]; 10 mM phosphate buffer, no TFE): random coil structure
Substance: EKLKAKLKEGGKATLELSPWQMSALVQVHASQPSSFHDFPDLGGEKLKAKLKE [B61]

helicity, with TFE [1, 5]: 40%
secondary structure by CD, aqueous solution ([1]; 10 mM phosphate buffer, no TFE): random coil structure
Substance: EKLKAKLKEGGGLSDEAVTSLLPQLIEVSSPGGEKLKAKLKE [B07]

helicity, with TFE [1, 5]: 43%
secondary structure by CD, aqueous solution ([1]; 10 mM phosphate buffer, no TFE): random coil structure
Substance: EKLKAKLKEGGLNIKRGIISALLVPPETEEAGGEKLKAKLKE [B04]

The remaining lines, values behind:

Substance: apoB: large amphipathic protein, structural scaffold of several classes of lipoproteins
cholesterol efflux from cells (cells): does not promote cholesterol efflux from cells

Substance: DWLKAFYDKVAEKLKEAFPDWAKAAYDKAAEKAKEAA [5A, reference compound]
solubilization / clearance of DMPC vesicles (DMPC vesicle clearance): rapidly cleared the solution

Substance: EKLKAKLKEGGEKLKAKLKE [FLANK]
helicity, with TFE [1, 5]: 38%
secondary structure by CD, aqueous solution ([1]; 10 mM phosphate buffer, no TFE): random coil structure
binding to LDL by ITC (isolated human LDL): did not appear to bind strongly to either lipoprotein
binding to HDL by ITC (isolated human HDL): did not appear to bind strongly to either lipoprotein
oligomeric forms in aqueous solution [2]: only found as monomer and dimer in aqueous solution
cholesterol efflux, ABCA1 cells (human ABCA1): ineffective in promoting cholesterol efflux
solubilization / clearance of DMPC vesicles (DMPC vesicle clearance): did not solubilize DMPC vesicles

Source: PMC5191920 (Biochimica et biophysica acta, 2016)
